# According to ChEMBL document CHEMBL2434863, “Synthesis and in vitro/in vivo antibacterial activity of oxazolidinones having thiocarbamate at C-5 on the A-ring and an amide- or urea-substituted [1,2,5]triazepane or [1,2,5]oxadiazepane as the C-ring” (Eur J Med Chem, 2013):
# Legend:
# Type in all cases: functional
# Staphylococcus aureus [1] = assay: Antibacterial activity against linezolid-resistant Staphylococcus aureus NRS271 assessed as growth inhibition by broth microdilution method
# Enterococcus faecium [2] = assay: Antibacterial activity against Enterococcus faecium SR7940 clinical isolate assessed as growth inhibition by broth microdilution method
# Staphylococcus aureus [3] = assay: Antibacterial activity against Staphylococcus aureus SR20549 clinical isolate assessed as growth inhibition by broth microdilution method
# Moraxella catarrhalis [4] = assay: Antibacterial activity against Moraxella catarrhalis SR26840 clinical isolate assessed as growth inhibition by broth microdilution method
# Streptococcus pneumoniae [5] = assay: Potency index, ratio of linezolid MIC to compound MIC for Streptococcus pneumoniae SR26207 clinical isolate
# Enterococcus faecalis [6] = assay: Potency index, ratio of linezolid MIC to compound MIC for Enterococcus faecalis SR1004 clinical isolate
# Staphylococcus aureus [7] = assay: Potency index, ratio of linezolid MIC to compound MIC for Staphylococcus aureus SR20549 clinical isolate
# Staphylococcus aureus [8] = assay: Antibacterial activity against Staphylococcus aureus Smith assessed as growth inhibition by broth microdilution method
# Haemophilus influenzae [9] = assay: Potency index, ratio of linezolid MIC to compound MIC for Haemophilus influenzae SR27914 clinical isolate
# Staphylococcus aureus [10] = assay: Potency index, ratio of linezolid MIC to compound MIC for Staphylococcus aureus Smith
# Streptococcus pneumoniae [11] = assay: Antibacterial activity against Streptococcus pneumoniae SR26207 clinical isolate assessed as growth inhibition by broth microdilution method
# Moraxella catarrhalis [12] = assay: Potency index, ratio of linezolid MIC to compound MIC for Moraxella catarrhalis SR26840 clinical isolate
# Enterococcus faecalis [13] = assay: Antibacterial activity against Enterococcus faecalis SR1004 clinical isolate assessed as growth inhibition by broth microdilution method
# Enterococcus faecium [14] = assay: Potency index, ratio of linezolid MIC to compound MIC for Enterococcus faecium SR7940 clinical isolate
# Haemophilus influenzae [15] = assay: Antibacterial activity against Haemophilus influenzae SR27914 clinical isolate assessed as growth inhibition by broth microdilution method
# Staphylococcus aureus [16] = assay: Antibacterial activity against methicillin-resistant Staphylococcus aureus SR3637 infected in JCL/ICR mouse systemic infection model assessed as mortality administered as iv measured over 7 days; settings: 168 h
# Procedure, shortened: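 Lethal systemic infection model in mice; test agents were given intravenously.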
# Staphylococcus aureus [17] = assay: Antibacterial activity against methicillin-resistant Staphylococcus aureus SR3637 assessed as growth inhibition by broth microdilution method
Compound,MIC (Staphylococcus aureus [1]) [µg/mL],MIC (Enterococcus faecium [2]) [µg/mL],MIC (Staphylococcus aureus [3]) [µg/mL],MIC (Moraxella catarrhalis [4]) [µg/mL],Ratio (Streptococcus pneumoniae [5]),Ratio (Enterococcus faecalis [6]),Ratio (Staphylococcus aureus [7]),MIC (Staphylococcus aureus [8]) [µg/mL],Ratio (Haemophilus influenzae [9]),Ratio (Staphylococcus aureus [10]),MIC (Streptococcus pneumoniae [11]) [µg/mL],Ratio (Moraxella catarrhalis [12]),MIC (Enterococcus faecalis [13]) [µg/mL],Ratio (Enterococcus faecium [14]),MIC (Haemophilus influenzae [15]) [µg/mL],ED50 (Staphylococcus aureus [16]) [mg/kg],MIC (Staphylococcus aureus [17]) [µg/mL]
CC(=O)NC[C@H]1CN(c2ccc(-c3ccc(N4CCNOCC4)nc3)c(F)c2)C(=O)O1,8,1,1,16,2,2,2,2,2,2,0.125,2,1,2,16,,
O=C1O[C@@H](Cn2ccnn2)CN1c1ccc(-c2ccc(N3CCNOCC3)nc2)c(F)c1,8,1,1,8,2,2,2,2,2,2,0.25,2,2,2,32,,
CC(=S)NC[C@H]1CN(c2ccc(N3CCNN(C(N)=O)CC3)c(F)c2)C(=O)O1,8,0.5,0.25,4,4,4,4,0.25,4,4,0.063,4,0.5,4,4,,
CC(=S)NC[C@H]1CN(c2cc(F)c(N3CCNN(C(N)=O)CC3)c(F)c2)C(=O)O1,4,0.25,0.125,1,4,4,4,0.25,4,4,0.063,4,0.25,4,4,,
COC(=S)NC[C@H]1CN(c2ccc(N3CCNN(C(N)=O)CC3)c(F)c2)C(=O)O1,4,0.125,0.25,2,4,4,4,0.25,4,4,≤ 0.063,4,0.25,4,4,,
COC(=S)NC[C@H]1CN(c2cc(F)c(N3CCNN(C(N)=O)CC3)c(F)c2)C(=O)O1,2,0.125,0.25,0.5,4,4,4,0.25,4,4,≤ 0.063,4,0.5,4,16,1.23,0.25
COC(=S)NC[C@H]1CN(c2cc(F)c(N3CCON(C(N)=O)CC3)c(F)c2)C(=O)O1,2,0.125,0.25,1,4,4,4,0.25,4,4,≤ 0.063,4,0.25,4,8,,
O=CN1CCN(c2c(F)cc(N3C[C@H](CNc4ccon4)OC3=O)cc2F)CCN1,16,1,0.5,8,4,4,4,1,4,4,0.25,4,1,4,16,,
